Several values for one entry are separate records, joined by “and”; a condition that tells them apart may be missing. Equal values may be shown once.
Legend:
Mus musculus [1] = test: Percent median survival time of mice injected with P388 leukemia, at a subcutaneous compound dose of 160-320 mg/kg; type: functional
Mus musculus [2] = test: Long-term survivors among 21 mice infected with P388 leukemia, scored on day 60 at 160-320 mg/kg dose on day 1; type: functional
How it was run: (§1)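 B6D2F1 mice in groups of 6–7 were inoculated ip on day 0 with 10^6 P388 cells. Dihydrochloride salts were dissolved in water and given iv on day 1 or on days 1, 5 and 9. Doses ranged from a low nontoxic dose to a toxic one. Long-term survivors were counted at day 60.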

Mus musculus [3] = test: Long-term survivors among 21 mice infected with B16 melanoma, scored on day 90 at 10 mg/kg dose on days 1-9
Mus musculus [4] = test: Percent median survival time of mice injected with B16 melanoma, at a intraperitoneal compound dose of 10 mg/kg
B16 = test: Inhibition of murine B16 melanoma cell proliferation measured by the MTT assay; type: functional, cell-based; details: Mus musculus
How it was run: (§2)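 Murine L1210 leukemia and B16 melanoma cells were grown in RPMI 1640 with 10% fetal calf serum, 2 mM L-glutamine, penicillin/streptomycin and 10 mM HEPES (pH 7.4). Cells were exposed to nine serial drug dilutions in triplicate for about four doubling times (L1210 48 h, B16 96 h), then read by microculture tetrazolium (MTT) assay. IC50 is the concentration halving optical density versus untreated controls, averaged over ≥2 independent experiments.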

L1210 = test: Inhibition of murine L1210 leukemia cell proliferation measured by the MTT assay; type: functional, cell-based; details: Mus musculus; how it was run: as §2
Mus musculus [5] = test: Percent median survival time of mice injected with P388 leukemia, at a intravenous compound dose of 80 mg/kg
Mus musculus [6] = test: Percent median survival time of mice injected with P388 leukemia, at a intravenous compound dose of 80 mg/kg on day1
Mus musculus [7] = test: Long-term survivors among 12 mice infected with P388 leukemia, scored on day 60 at 80 mg/kg dose on day 1; type: functional; how it was run: as §1
Mus musculus [8] = test: Percent median survival time of mice injected with B16 melanoma, at a intraperitoneal compound dose of 5 mg/kg
Mus musculus [9] = test: Percent median survival time of mice injected with P388 leukemia, at a intravenous compound dose of 80 mg/kg on day1,5,9
Mus musculus [10] = test: Long-term survivors among 14 mice infected with B16 melanoma, scored on day 90 at 5 mg/kg dose; type: functional
How it was run: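 B6D2F1 mice were inoculated ip on day 0 with B16 tumor brei (1 g tumor in 10 mL 0.9% NaCl). Compounds were given ip daily on days 1–9. Long-term survivors were scored at day 90.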

Mus musculus [11] = test: Long-term survivors among 12 mice infected with P388 leukemia, scored on day 60 at 80 mg/kg dose on day 1, 5, 9; type: functional; how it was run: as §1
Mus musculus [12] = test: Long-term survivors among 13 mice infected with B16 melanoma, scored on day 90 at 10 mg/kg dose on days 1-9
Mus musculus [13] = test: Long-term survivors among 13 mice infected with P388 leukemia, scored on day 60 at 80 mg/kg dose on day 1; type: functional; how it was run: as §1
Mus musculus [14] = test: Percent median survival time of mice injected with P388 leukemia, at a subcutaneous compound dose of 40 mg/kg; type: functional
Mus musculus [15] = test: Percent median survival time of mice intraperitoneally injected with P388 leukemia was determined from tested at 5 mg/kg at day1,5,9 dose to that of control; type: functional; details: route intraperitoneal
How it was run: (§3)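 P388 leukemia in B6D2F1 mice (groups of 6–7), 10^6 cells inoculated ip on day 0. Dihydrochloride salts were dissolved in water and given iv on day 1 or on days 1, 5, 9. Three doses were tested, then five if active. %T/C = median survival treated/control × 100, reported at the optimal dose (no toxic death, weight loss <20%), from one or two representative experiments.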

Mus musculus [16] = test: Long-term survivors among 6 mice infected with P388 leukemia, scored on day 60 at 5 mg/kg dose; type: functional; how it was run: as §1
Mus musculus [17] = test: Long-term survivors among 6 mice infected with P388 leukemia, scored on day 60 at 10 mg/kg dose; type: functional; how it was run: as §1
Mus musculus [18] = test: Percent median survival time of mice intraperitoneally injected with P388 leukemia was determined from tested at 10 mg/kg at day1 dose to that of control; type: functional; how it was run: as §3
Mus musculus [19] = test: Percent median survival time of mice injected with B16 melanoma, at a intraperitoneal compound dose of 20 mg/kg
Mus musculus [20] = test: Percent median survival time of mice injected with P388 leukemia at 160 mg/Kg dose; not tested; type: functional
Mus musculus [21] = test: Percent median survival time of mice injected with P388 leukemia at 240 mg/Kg dose; not tested; type: functional
Mus musculus [22] = test: Percent median survival time of mice injected with B16 melanoma at 80 mg/Kg subcutaneous dose; not tested; type: functional
Mus musculus [23] = test: Long-term survivors among 7 mice infected with B16 melanoma, scored on day 90 at 240 mg/kg dose on day 1; type: functional
Mus musculus [24] = test: Long-term survivors among 7 mice infected with P388 leukemia, scored on day 60 at 240 mg/kg dose on day 1; type: functional
How it was run: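 B6D2F1 mice in groups of 6–7 received 10^6 P388 cells ip on day 0. Dihydrochloride salts dissolved in water were injected iv on day 1 or on days 1, 5 and 9, at three doses and then five. Read-outs were % T/C (median survival treated/control × 100) and long-term survivors on day 60, both at the optimal dose (no toxic death, weight loss <20%).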

Mus musculus [25] = test: Percent median survival time of mice injected with B16 melanoma, at a intraperitoneal compound dose of 2.5-5 mg/kg
Mus musculus [26] = species: Mus musculus; test: Long-term survivors among 14 mice infected with B16 melanoma, scored on day 90 at optimal dose on days 1-9
Mus musculus [27] = test: Percent median survival time of mice injected with P388 leukemia, at a intravenous compound dose of 40 mg/kg
Mus musculus [28] = test: Percent median survival time of mice injected with P388 leukemia, at a subcutaneous compound dose of 20 mg/kg; type: functional
Mus musculus [29] = test: Long-term survivors among 14 mice infected with P388 leukemia, scored on day 60 at 40 mg/kg dose on day 1; type: functional; how it was run: as §1

Cc1c2ccnc(C(=O)NCCN(C)C)c2cc2c3cc(OC(=O)CCCC(=O)O)ccc3n(C)c12
T/C (Mus musculus [1]): >590%
LTS (Mus musculus [2]): 4
LTS (Mus musculus [3]): 2
T/C (Mus musculus [4]): 196%
IC50 (B16): 14.8 nM
IC50 (L1210): 19.7 nM
T/C (Mus musculus [5]): >582%

Cc1c2ccnc(C(=O)NCCN(C)C)c2cc2c3cc(O)ccc3n(C)c12
T/C (Mus musculus [6]): 227%
LTS (Mus musculus [7]): 0
T/C (Mus musculus [8]): 174%
T/C (Mus musculus [9]): >541%
IC50 (B16): 5.4 nM
LTS (Mus musculus [10]): 0
IC50 (L1210): 13.1 nM
LTS (Mus musculus [11]): 7

Cc1c2ccnc(C(=O)NCCN(C)C)c2cc2c3cc(OC(=O)c4cccnc4)ccc3n(C)c12
T/C (Mus musculus [4]): 190%
IC50 (B16): 2.3 nM
IC50 (L1210): 74.5 nM
LTS (Mus musculus [12]): 0
LTS (Mus musculus [13]): 0
T/C (Mus musculus [14]): 199% and 283%

Cc1c2ccnc(C(=O)NCCN(C)C)c2cc2c3cc(OC(=O)N(C)c4ccccc4)ccc3n(C)c12
T/C (Mus musculus [15]): 106%
LTS (Mus musculus [16]): 0
LTS (Mus musculus [17]): 0
T/C (Mus musculus [18]): 100%
IC50 (B16): 1370 nM
T/C (Mus musculus [19]): 101%
IC50 (L1210): 1170 nM

Cc1c2ccnc(C(=O)NCCN(C)C)c2cc2c3cc(OC(=O)NCCC(=O)O)ccc3n(C)c12
T/C (Mus musculus [20]): 109%
T/C (Mus musculus [21]): 109%
T/C (Mus musculus [22]): 138%
LTS (Mus musculus [23]): 0
IC50 (B16): 78.7 nM
LTS (Mus musculus [24]): 0
IC50 (L1210): 654 nM

Cc1c2c(C(=O)NCCN(C)C)nccc2c(C)c2c1c1cc(OC(=O)CCCCC(=O)O)ccc1n2C
T/C (Mus musculus [25]): 361%
LTS (Mus musculus [26]): 4
IC50 (B16): 6.3 nM
T/C (Mus musculus [27]): >600%
T/C (Mus musculus [28]): >600%
IC50 (L1210): 45.9 nM
LTS (Mus musculus [29]): 11

Source: ChEMBL document CHEMBL1132144, “Synthesis of 9-O-substituted derivatives of 9-hydroxy-5, 6-dimethyl-6H-pyrido[4,3-b]carbazole-1-carboxylic acid (2-(dimethylamino)ethyl)amide and their 10- and 11-methyl analogues with improved antitumor activity” (J Med Chem, 1999)
